# UBC13 inh – inhibitors of human UBC13 polyubiquitin chain formation; TR-FRET; inhibition, % at 20 µM; 330,000 tested, 0.47% active; in the data active = inhibition above about 45%, passing the limit was not always enough; inconclusive = no clear call, values can overlap the other calls
# Rin1-Abl PPI inh – inhibitors of human Rin1-Abl protein interaction; 360,000 tested, 0.4% active; inhibition, % at 7.35 µM; P00519+Q13671; TR-FRET Rin1/Abl binding, biochemical; in the data active = inhibition above about 5%, passing the limit was not always enough
# PAD4 inh – inhibitors of human PAD4; Q9UM07; recombinant PAD4, RCA probe fluorescence polarization; inhibition, % at 6.36 µM; 330,000 tested, 0.41% active; AID 485272;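 active = percent inhibition above a cutoff equal to the mean of all tested compounds plus 3 SD, cut at about 15% in these data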;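 note: 0% = PAD4 with RCA probe and DMSO and 100% = probe without PAD4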
# Target sequence (Q9UM07 whole entry, looked up): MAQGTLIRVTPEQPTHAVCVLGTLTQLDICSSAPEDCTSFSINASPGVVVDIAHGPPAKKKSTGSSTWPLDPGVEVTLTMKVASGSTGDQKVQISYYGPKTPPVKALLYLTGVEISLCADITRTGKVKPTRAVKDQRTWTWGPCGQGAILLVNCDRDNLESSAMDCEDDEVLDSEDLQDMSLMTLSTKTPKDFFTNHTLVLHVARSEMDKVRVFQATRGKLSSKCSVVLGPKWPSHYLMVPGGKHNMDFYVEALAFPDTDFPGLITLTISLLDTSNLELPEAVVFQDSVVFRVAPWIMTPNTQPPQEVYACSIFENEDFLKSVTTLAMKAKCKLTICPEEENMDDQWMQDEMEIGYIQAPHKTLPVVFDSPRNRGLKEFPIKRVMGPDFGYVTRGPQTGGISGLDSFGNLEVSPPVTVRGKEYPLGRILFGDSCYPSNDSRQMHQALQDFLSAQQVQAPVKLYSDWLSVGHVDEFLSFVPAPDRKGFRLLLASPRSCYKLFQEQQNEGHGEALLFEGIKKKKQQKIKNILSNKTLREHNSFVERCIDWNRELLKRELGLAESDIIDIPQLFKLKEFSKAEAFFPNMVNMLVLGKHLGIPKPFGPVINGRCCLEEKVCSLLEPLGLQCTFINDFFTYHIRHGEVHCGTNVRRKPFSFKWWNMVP
# GSTO1 counter – counter-screen for RBBP9 inhibitors: inhibitors of human GSTO1. P78417. recombinant GSTO1, activity-based probe fluorescence polarization. inhibition, % at 5.96 µM. 300,000 tested, 1.1% active;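 active = inhibition above the campaign mean inhibition plus 3 SD, cut at about 35% in these data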;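 note: 0% = GSTO1-1 with DMSO and 100% = wells lacking GSTO1-1 enzyme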
# UBC9 SUMO inh – SUMOylation inhibition; P63279; HTRF SUMOylation assay, SAE1/SAE2 + UBC9, in vitro; inhibition, % at 35 µM; 290,000 tested, 0.36% active; AID 2006; in the data active = inhibition above about 50%, passing the limit was not always enough; inconclusive = no clear call, values can overlap the other calls
# Apaf-1 inh – human Apaf-1 inhibition; reconstituted apoptosome caspase-3 activity, DEVD-Rh110 fluorescence; inhibition, % at 20 µM; 330,000 tested, 0.71% active; AID 489030; active = inhibition of at least 40% at 20 µM;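 note: plate controls were DMSO wells for no effect and DEVD-CHO caspase inhibitor wells for full effect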
#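 Material: cell-free apoptosome with Apaf-1, procaspase-3 and caspase-9; Buffer or medium: Hepes pH 7.5 with detergent and BSA; Reagent: cytochrome c trigger plus (Z-DEVD)2-Rh110 caspase-3 substrate; Times: compound with Apaf-1, dATP, procaspase-3 30 min, then 50 min reaction, room temperature; Technique: Rh110 fluorescence intensity.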
# GSTO1 inh conf – GSTO1 (human) inhibition, confirmation | inhibition, % at 5.96 µM | recombinant GSTO1, probe fluorescence polarization | 2,400 tested, 54% active | shares compounds with GSTO1 counter;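 active = inhibition above the primary screen's cutoff, its mean inhibition plus 3 SD, cut at about 35% in these data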;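 note: loss of polarization as inhibitors block binding of rhodamine sulfonate ester activity probe; 0% = GSTO1 with DMSO and 100% = wells lacking GSTO1 enzyme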
# GSTO1 recomb ABPP – blocks recombinant human glutathione S-transferase omega 1. shares compounds with GSTO1 counter. recombinant GSTO1, gel ABPP SE-Rh probe fluorescence. inhibition, % at 1 µM. 130 tested, 30% active. AID 463110;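 active = inhibition of the enzyme GSTO1 above about 75%, limit read from the data; inactive = inhibition below that limit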
# Numbers without * were called inactive; ? = inconclusive; . = no result given; + = active, no number. The list is not random: actives were taken first. Their share in the collection is about 2.2%.
SMILES,UBC13 inh,Rin1-Abl PPI inh,PAD4 inh,GSTO1 counter,UBC9 SUMO inh,Apaf-1 inh,GSTO1 inh conf,others
O=C(CSc1n[nH]c(-c2ccncc2)n1)Nc1ccc(Br)cc1,0,4,-2,-1,2,13,.,
COc1ccc(NC(=O)C[C@H]2C(=O)N(C3CCCCC3)C[C@@H]2c2ccc(OC)cc2)cc1,.,0,.,.,.,.,.,
COC(=O)CCC(=O)OC1(C)C(=O)C2=CN(C(CO)CO)C(c3ccc(OC)cc3)=CC2=C(Br)C1=O (centres undefined),-98,.,-2,49*,30,81*,51*,
CCCCN(C=O)c1c(CC)nc2c(OCC3CCCCC3)cccn12,.,-3,.,.,.,.,.,
Cc1cc(NC(=O)NC(=O)c2ccccc2NC(=O)C(C)N)ccc1Oc1ncc(Br)cn1 (centres undefined),.,4,.,.,.,.,.,
O=C(/C=C/c1c(F)cccc1Cl)N1CCc2ccccc2C1,7,-1,-4,5,-4,13,.,
CCCCCCCN(C(=O)CCl)c1ccccc1C,3,1,6,101*,-4,12,96*,GSTO1 recomb ABPP=68
CC(NC(=O)CCNC(=O)c1ccc(Br)cc1)c1ccc(-n2ccnc2)cc1 (centres undefined),-2,-4,-2,-2,.,1,.,
O=Nc1c(O)c2ccccc2c2ccccc12,.,0,-2,78*,.,.,81*,
COc1ccc(S(=O)(=O)Nc2c(O)ccc3ccccc23)cc1OC,-17,1,-17,45*,.,11,8,
Cn1c(SCc2ccccc2)nnc1-c1c[nH]c2ccccc12,2,0,-2,6,-1,6,.,
Cc1ccc(NC(=O)C2(C)CCN2C(=O)Cc2ccc(C(C)(C)C)cc2)cc1C (centres undefined),.,1,.,.,.,.,.,
O=C(Nc1ncc([N+](=O)[O-])s1)c1ccccc1Br,-5,0,-6,-20,7,-17,.,
COc1ccc(N(CCOc2ccccc2)S(=O)(=O)c2ccccc2)cc1,-7,-2,-1,.,.,0,.,
O=C(O)c1cc(N/N=C/c2ccc(N3CCOCC3)s2)ccc1Cl,-18,-3,-3,39*,16,10,18,
O=S(=O)(c1ccccc1)N(CC1CO1)c1cc(Cl)ccc1Cl (centres undefined),8,0,1,92*,12,3,94*,GSTO1 recomb ABPP=51
COc1ccccc1N(O)C1CC(=O)N(c2ccc(Br)cc2)C1=O (centres undefined),0,0,-7,51*,4,15,12,
CCOC(=O)c1ccccc1NC(=O)COC(=O)C(CC)Oc1ccccc1 (centres undefined),.,0,.,.,.,.,.,
N#Cc1nc(COc2ccccc2F)oc1NCCc1ccccc1,7,-3,1,43*,-7,9,18,
COc1ccccc1CNc1ccc(N2CCCCC2)cc1,2,0,-9,51*,11,-14,7,
O=C(O)c1cccc(N2C(=O)c3cc([N+](=O)[O-])cc4cc([N+](=O)[O-])cc(c34)C2=O)c1,-54,-1,42*,71*,9,-6,40*,
Cc1ccc(C)c(Sc2ccc(NC(=O)CCl)cc2)c1,10,.,-5,75*,9,16,82*,
CN(C)c1nc2c(c(=O)[nH]c(=O)n2C)n1CCCc1ccccc1,-1,1,6,7,6,5,.,
Oc1ccccc1O,12,-1,4,22,.,-8,.,
O=C(O)c1cccc(NS(=O)(=O)c2ccc3nnn(O)c3c2)c1,-7,-1,-2,-2,8,3,.,
SMILES,UBC13 inh,Rin1-Abl PPI inh,PAD4 inh,GSTO1 counter,UBC9 SUMO inh,Apaf-1 inh,GSTO1 inh conf,others
Cc1c(C(=O)N2CCN(S(=O)(=O)c3ccc(F)cc3)CC2)oc2ccccc12,0,-1,0,4,.,16,.,
COc1cc(C2C(C#N)=C(N)Oc3c2c(-c2ccccc2)nn3-c2ccccc2)cc(OC)c1OC (centres undefined),-6,0,12,52*,3,16,14,
CC(C)CCn1c(=O)c2ccccc2n2c(CN3CCCC3)nnc12,-3,-3,-8,9,19,-12,.,
C=CCNC(=S)NNC(=O)c1cc(O)ccc1O,2,3,-3,62*,-3,9,7,
CN(C)c1ccc(C2Nc3cccc4cccc(c34)N2)cc1,-27,3,-1,20,7,18,.,
O=C(Nc1ccc2c(c1)OCO2)NC1(C(F)(F)F)Oc2ccccc2O1,7,4,-2,48*,7,4,3,
Cc1ccc(S(=O)(=O)c2nc(S(C)(=O)=O)sc2N2CCC3(CC2)OCCO3)cc1,-7,4,4,63*,22,-5,5,
CC(C(=O)OCC(=O)Nc1cccc(S(=O)(=O)N2CCOCC2)c1)N1C(=O)c2ccccc2C1=O (centres undefined),1,2,2,39*,5,2,24,
COc1cc(OC)c(C2CC(=O)N3CN(c4ccccc4)CSC3=C2C#N)cc1OC (centres undefined),-4,-1,-3,3,16,6,.,
CC(=O)Oc1ccc2occ(/C=N/c3cc(=O)[nH]c(=S)[nH]3)c(=O)c2c1,3,-6,6,73*,12,-12,12,
COc1ccc(C2CC(c3cccs3)=NN2C(=O)c2ccccc2)cc1OC (centres undefined),9,0,3,-6,-2,8,.,
CC(C)c1onc(C(=O)NCc2cccs2)c1[N+](=O)[O-],-1,5,1,41*,11,1,33,
Cc1ccc2nc(-c3ccc(O)c(O)c3)cn2c1,-8,4,-4,58*,10,3,11,
Cc1ccccc1N=Nc1ccc(O)c2ncccc12,.,0,-1,-19,-26,.,.,
O=C(CN1CCCC1)Nc1cc(C(F)(F)F)ccc1Cl,10,2,4,-1,-13,-1,.,
S=C(NCCN1CCCCC1)Nc1ccc(Br)cc1,11,-1,0,2,-3,-14,.,
COc1ccc(N(CC2CO2)S(=O)(=O)c2ccccc2)cc1 (centres undefined),-5,2,5,70*,17,-6,86*,GSTO1 recomb ABPP=19
CCC(C(=O)OCC(=O)Nc1ccc(Cl)c(S(=O)(=O)N(C)C)c1)c1ccccc1 (centres undefined),4,1,-5,65*,-36,6,-2,
Cc1cc(C(=O)NNC(=O)c2ccc(Cl)cc2)no1,6,4,-1,48*,10,-6,7,

# Bioassay records deposited in PubChem by several laboratories.
